Reference: ChEMBL document CHEMBL4196059, “Design, synthesis, and biological evaluation of stable β6.3-Helices: Discovery of non-hemolytic antibacterial peptides” (Eur J Med Chem, 2018)
In brackets after ≈: the same amount, converted by molar mass. Activity calls are given as the source filed them. The calls are words filed in the database; no cut-off is given here. Residues, ends and D or L forms follow the SMILES beside them.

Legend:
Escherichia coli [1] = assay: Antibacterial activity against Escherichia coli ATCC 25922 after 18 hrs by non-binding surface 96-well plate-based method; assay type: functional
Procedure, shortened: (§1)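 Cultured in cation-adjusted Mueller Hinton broth at 37 °C for 12 h, diluted 40-fold and grown 1.5–3 h to mid-log. Seeded at 5×10^5 CFU/mL over a 12-point dose response in non-binding surface and polystyrene 96-well plates, duplicates (n=2). Incubated static at 37 °C for 18 h. MIC read from OD600 light scattering; colistin and vancomycin as standards.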

Klebsiella pneumoniae [2] = assay: Antibacterial activity against multidrug-resistant Klebsiella pneumoniae ATCC 700603 after 18 hrs by polystyrene 96-well plate-based method; assay type: functional
Procedure, shortened: (§2)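 Strains grown in cation-adjusted Mueller Hinton broth at 37 °C for 12 h, diluted 40-fold and regrown 1.5–3 h to mid-log. Inoculum was 5×10^5 CFU/mL in 12-point dose response, in non-binding surface or polystyrene plates, in duplicate. Plates stood at 37 °C for 18 h. MIC was read by OD600.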

Acinetobacter baumannii [3] = assay: Antibacterial activity against Acinetobacter baumannii ATCC 19606 after 18 hrs by polystyrene 96-well plate-based method; assay type: functional; procedure, shortened: as §1
Klebsiella pneumoniae [4] = assay: Antibacterial activity against multidrug-resistant Klebsiella pneumoniae ATCC 700603 after 18 hrs by non-binding surface 96-well plate-based method; assay type: functional; procedure, shortened: as §2
Acinetobacter baumannii [5] = assay: Antibacterial activity against Acinetobacter baumannii ATCC 19606 after 18 hrs by non-binding surface 96-well plate-based method; assay type: functional; procedure, shortened: as §2
Escherichia coli [6] = assay: Antibacterial activity against Escherichia coli ATCC 25922 after 18 hrs by polystyrene 96-well plate-based method; assay type: functional; procedure, shortened: as §2
Staphylococcus aureus [7] = assay: Antibacterial activity against methicillin-resistant Staphylococcus aureus ATCC 43300 after 18 hrs by non-binding surface 96-well plate-based method; assay type: functional; procedure, shortened: as §2
Staphylococcus aureus [8] = assay: Antibacterial activity against methicillin-resistant Staphylococcus aureus ATCC 43300 after 18 hrs by polystyrene 96-well plate-based method; assay type: functional; procedure, shortened: as §2
[9] = Hemolytic activity against human RBC at 6.25 uM after 1 hr by Drabkin's assay relative to control; assay type: ADME, cell-based, Erythrocyte; conditions: human red blood cells (erythrocytes), read-out: Activity
[10] = Hemolytic activity against human RBC at 50 uM after 1 hr by Drabkin's assay relative to control; assay type: ADME, cell-based, Erythrocyte; conditions: human red blood cells (erythrocytes), read-out: Activity
[11] = Hemolytic activity against human RBC at 25 uM after 1 hr by Drabkin's assay relative to control; assay type: ADME, cell-based, Erythrocyte; conditions: human red blood cells (erythrocytes), read-out: Activity
Klebsiella pneumoniae [12] = assay: Growth inhibition of multidrug-resistant Klebsiella pneumoniae ATCC 700603 at 32 ug/ml after 18 hrs; assay type: functional; conditions: ATCC 700603, 18 h, read-out: GI
Procedure, shortened: (§3)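 Mid-log cultures in cation-adjusted Mueller Hinton broth were added at 5×10^5 CFU/mL to wells at a final compound concentration of 32 μg/mL. Plates stood at 37 °C for 18 h. Growth was read by OD600, and % inhibition was computed against media-only and untreated-bacteria controls.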

[13] = Hemolytic activity against human RBC at 1.56 uM after 1 hr by Drabkin's assay relative to control; assay type: ADME, cell-based, Erythrocyte; conditions: human red blood cells (erythrocytes), read-out: Activity
Cryptococcus neoformans = assay: Growth inhibition of Cryptococcus neoformans H99 ATCC 208821 at 32 ug/ml after 24 hrs by resazurin dye-based microspectrophotometric assay; assay type: functional; conditions: var. grubii H99 ATCC 208821, 24 h, read-out: GI
Procedure, shortened: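 Yeasts were grown 3 days on YPD agar at 30 °C, suspended from five colonies and diluted in YNB broth to a final 2.5×10^3 CFU/mL. Compound at a final 32 μg/mL; incubated 24 h at 35 °C without shaking. C. albicans was read at OD530. C. neoformans was read as OD600–570 after resazurin (0.001% final) and a further 2 h at 35 °C. Fluconazole was the standard.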

Erythrocyte = assay: Hemolytic activity against human RBC after 1 hr by Drabkin's assay; assay type: ADME, cell-based
[14] = Hemolytic activity against human RBC at 3.125 uM after 1 hr by Drabkin's assay relative to control; assay type: ADME, cell-based, Erythrocyte; conditions: human red blood cells (erythrocytes), read-out: Activity
Acinetobacter baumannii [15] = assay: Growth inhibition of Acinetobacter baumannii ATCC 19606 at 32 ug/ml after 18 hrs; assay type: functional; conditions: ATCC 19606 = CIP 70.34 = JCM 6841, 18 h, read-out: GI
Procedure, shortened: (§4)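 Mid-log cultures were prepared as above and seeded at 5×10^5 CFU/mL with compound at a final 32 μg/mL, then held static at 37 °C for 18 h. Growth was read as OD600. Percent inhibition was calculated against media-only and bacteria-only controls on the same plate.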

Staphylococcus aureus [16] = assay: Growth inhibition of methicillin-resistant Staphylococcus aureus ATCC 43300 at 32 ug/ml after 18 hrs; assay type: functional; conditions: ATCC 43300, 18 h, read-out: GI; procedure, shortened: as §3
[17] = Induction of pore formation in DOPC vesicles at 20 uM after 3 mins by carboxyfluorescein dye leakage assay
[18] = Hemolytic activity against human RBC at 12.5 uM after 1 hr by Drabkin's assay relative to control; assay type: ADME, cell-based, Erythrocyte; conditions: human red blood cells (erythrocytes), read-out: Activity
Lipid bilayer [19] = assay: Binding affinity to POPC vesicles by surface plasmon resonance spectroscopy
Procedure, shortened: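 SPR on a dextran chip carrying immobilized POPC liposomes, with running buffer of 10 mM HEPES and 100 mM KCl at pH 7.4. Peptides in PBS were flowed at 25 μL/min at 10–1000 μM, with reference-subtracted response units. KD and Rmax were fitted from maximum response versus concentration. Regeneration used 20 mM CHAPS followed by fresh liposomes.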

Lipid bilayer [20] = assay: Induction of pore formation in POPC vesicles at 20 to 100 uM after 3 mins by carboxyfluorescein dye leakage assay
[21] = Hemolytic activity against human RBC at 0.39 uM after 1 hr by Drabkin's assay relative to control; assay type: ADME, cell-based, Erythrocyte; conditions: human red blood cells (erythrocytes), read-out: Activity
Pseudomonas aeruginosa = assay: Growth inhibition of Pseudomonas aeruginosa ATCC 27853 at 32 ug/ml after 18 hrs; assay type: functional; conditions: ATCC 27853, 18 h, read-out: GI; procedure, shortened: as §4
Candida albicans = assay: Growth inhibition of Candida albicans ATCC 90028 at 32 ug/ml after 24 hrs by OD530 light-scattering microspectrophotometric method; conditions: ATCC 90028, 24 h, read-out: GI
[22] = Hemolytic activity against human RBC at 0.78 uM after 1 hr by Drabkin's assay relative to control; assay type: ADME, cell-based, Erythrocyte; conditions: human red blood cells (erythrocytes), read-out: Activity
Escherichia coli [23] = assay: Growth inhibition of Escherichia coli ATCC 25922 at 32 ug/ml after 18 hrs; assay type: functional; conditions: ATCC 25922, 18 h, read-out: GI; procedure, shortened: as §4
Lipid bilayer [24] = assay: Induction of pore formation in POPC vesicles at 20 uM after 3 hrs by carboxyfluorescein dye leakage assay; conditions: in the assay text read “after 3 mins” for “after 3 hrs”
Procedure, shortened: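 POPC or DOPC liposomes were hydrated in 10 mM HEPES, 100 mM KCl, pH 7.4, containing 50 mM carboxyfluorescein. Size was checked by dynamic light scattering, and vesicles were used at 2.2×10^10 per mL. Peptide at 20 μM was equilibrated with vesicles for 3 min, and dye leakage was measured.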

[25] = Hemolytic activity against human RBC; assay type: ADME, cell-based, Erythrocyte; conditions: human red blood cells (erythrocytes)
[26] = ATCC 19606 = CIP 70.34 = JCM 6841, 18 h
[27] = ATCC 19606 = CIP 70.34 = JCM 6841

Row | Molecule | MIC (Escherichia coli [1]; ATCC 25922, 18 h) [µg/mL] | MIC (Klebsiella pneumoniae [2]; ATCC 700603, 18 h) [µg/mL] | MIC (Acinetobacter baumannii [3]; [26]) [µg/mL] | MIC (Klebsiella pneumoniae [4]; ATCC 700603, 18 h) [µg/mL] | MIC (Acinetobacter baumannii [5]; [26]) [µg/mL] | MIC (Escherichia coli [6]; ATCC 25922, 18 h) [µg/mL] | hemolysis at 1 h, 6.25 µM [9] [%] | hemolysis at 1 h, 50 µM [10] [%] | hemolysis at 1 h, 25 µM [11] [%] | inhibition of growth at 32 µg/mL (Klebsiella pneumoniae [12]) [%] | hemolysis at 1 h, 1.56 µM [13] [%] | inhibition of growth at 32 µg/mL (Cryptococcus neoformans) [%] | Activity (Erythrocyte) | hemolysis at 1 h, 3.125 µM [14] [%] | inhibition of growth at 32 µg/mL (Acinetobacter baumannii [15]) [%] | inhibition of growth at 32 µg/mL (Staphylococcus aureus [16]) [%] | hemolysis at 1 h, 12.5 µM [18] [%] | hemolysis at 1 h, 0.39 µM [21] [%] | inhibition of growth at 32 µg/mL (Pseudomonas aeruginosa) [%] | inhibition of growth at 32 µg/mL (Candida albicans) [%] | other results
1 | CN[C@H](CC(C)C)C(=O)N[C@H]1C(=O)N[C@@H](CC(N)=O)C(=O)N[C@H]2C(=O)N[C@H]3C(=O)N[C@H](C(=O)N[C@H](C(=O)O)c4cc(O)cc(O)c4-c4cc3ccc4O)[C@H](O)c3ccc(c(Cl)c3)Oc3cc2cc(c3O[C@@H]2O[C@H](CO)[C@@H](O)[C@H](O)[C@H]2O[C@H]2C[C@](C)(N)[C@H](O)[C@H](C)O2)Oc2ccc(cc2Cl)[C@H]1O [VANCOMYCIN] | > 32 | > 32 | > 32 | > 32 | > 32 | > 32 |  |  |  |  |  |  |  |  |  |  |  |  |  |  | 
2 | COLISTIN |  |  |  |  |  |  |  |  |  |  |  |  |  |  |  |  |  |  |  |  | MIC (Escherichia coli [1]): 0.016 µg/mL; MIC (Staphylococcus aureus [7]): > 32 µg/mL; MIC (Staphylococcus aureus [8]): > 32 µg/mL; MIC (Klebsiella pneumoniae [2]): 0.25 µg/mL; MIC (Acinetobacter baumannii [3]; [27]): 1 µg/mL; MIC (Klebsiella pneumoniae [4]): 0.06 µg/mL; MIC (Acinetobacter baumannii [5]; [27]): 0.06 to 0.125 µg/mL; MIC (Escherichia coli [6]): 0.125 µg/mL
3 | O=C(NCCO)[C@@H]1CCCN1C(=O)N1CCCN1C(=O)[C@@H]1CCCN1C(=O)N1CCCN1C(=O)[C@@H]1CCCN1C(=O)N1CCCN1C(=O)[C@@H]1CCCN1C(=O)N1CCCN1C(=O)[C@@H]1CCCN1C(=O)N1CCCN1C(=O)[C@@H]1CCCN1C(=O)N1CCCN1C(=O)[C@@H]1CCCN1C(=O)N1CCCN1C(=O)[C@@H]1CCCN1C(=O)N1CCCN1C(=O)OCc1ccccc1 |  |  |  |  |  |  | -0.11 | -0.04 | -0.04 | 11.3 | 0.02 | -4.06 | Dose-dependent effect | 0.15 | 36.2 | 11.8 | -0.04 | -0.04 | -2.74 | 4.99 | Activity [17]: 13%; Kd (Lipid bilayer [19]): 373 µM; Rmax (Lipid bilayer [19]): 601; Activity (Lipid bilayer [20]): inactive; hemolysis at 1 h, 0.78 µM [22]: 0.15%; inhibition of growth at 32 µg/mL (Escherichia coli [23]): 11.3%
4 | CC(C)C[C@@H](NC(=O)[C@H](C)NC(=O)CNC(=O)[C@@H](NC=O)C(C)C)C(=O)N[C@@H](C)C(=O)N[C@@H](C(=O)N[C@H](C(=O)N[C@@H](C(=O)N[C@@H](Cc1c[nH]c2ccccc12)C(=O)N[C@H](CC(C)C)C(=O)N[C@@H](Cc1c[nH]c2ccccc12)C(=O)N[C@H](CC(C)C)C(=O)N[C@@H](Cc1c[nH]c2ccccc12)C(=O)N[C@H](CC(C)C)C(=O)N[C@@H](Cc1c[nH]c2ccccc12)C(=O)NCCO)C(C)C)C(C)C)C(C)C (HELM PEPTIDE1{[O=C[*:2]].V.G.A.[dL].A.[dV].V.[dV].W.[dL].W.[dL].W.[dL].W.[OCCN[*:1]]}$$$$V2.0) | > 50 | > 50 | > 50 | > 50 | > 50 | > 50 | 87.2 | 48.5 | 52.8 | 11.2 | 74.8 | -0.81 | Dose-dependent effect | 84.7 | 6.51 | 24.9 | 66.1 | 5.43 | -6.36 | 8.67 | Activity (Lipid bilayer [24]): 100%; MIC (Staphylococcus aureus [7]; ATCC 43300, 18 h): > 50 µg/mL; MIC (Staphylococcus aureus [8]; ATCC 43300, 18 h): 25 to 50 µg/mL (≈ 13.3 to 26.6 µM); HC50 [25]: 5 µM; hemolysis at 1 h, 0.78 µM [22]: 59.4%; inhibition of growth at 32 µg/mL (Escherichia coli [23]): 11.1%
